From PubChem BioAssay
Smad3 inh: Smad3/FoxH1 peptide binding inhibitors, primary screen, biochemical, TR-FRET; TR-FRET Smad3/Dy647-FoxH1 peptide binding, europium anti-His; 0.29% of 88,000 active; Mothers against decapentaplegic homolog 3 (Homo sapiens), P84022; inhibition, % at 25 µM;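 active = compounds that reduce the energy-transfer binding signal between the protein and its labelled peptide by more than half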;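 also: 0% = Smad3 plus labelled peptide maximal FRET and 100% = peptide-only background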
ERa SRC1 inh: ERα–SRC-1 coactivator interaction inhibitors, primary screen, biochemical, TR-FRET, ERα LBD, estradiol-bound; TR-FRET ER-alpha LBD / SRC-1 peptide; inhibition, % at 25.6 µM; 1.7% of 86,000 active; AID 629, 2007; in the data active = inhibition above about 50%;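 also: 0% = receptor plus peptide control and 100% = peptide only without receptor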
Target sequence (P03372 whole entry, looked up, the tested form may be a part): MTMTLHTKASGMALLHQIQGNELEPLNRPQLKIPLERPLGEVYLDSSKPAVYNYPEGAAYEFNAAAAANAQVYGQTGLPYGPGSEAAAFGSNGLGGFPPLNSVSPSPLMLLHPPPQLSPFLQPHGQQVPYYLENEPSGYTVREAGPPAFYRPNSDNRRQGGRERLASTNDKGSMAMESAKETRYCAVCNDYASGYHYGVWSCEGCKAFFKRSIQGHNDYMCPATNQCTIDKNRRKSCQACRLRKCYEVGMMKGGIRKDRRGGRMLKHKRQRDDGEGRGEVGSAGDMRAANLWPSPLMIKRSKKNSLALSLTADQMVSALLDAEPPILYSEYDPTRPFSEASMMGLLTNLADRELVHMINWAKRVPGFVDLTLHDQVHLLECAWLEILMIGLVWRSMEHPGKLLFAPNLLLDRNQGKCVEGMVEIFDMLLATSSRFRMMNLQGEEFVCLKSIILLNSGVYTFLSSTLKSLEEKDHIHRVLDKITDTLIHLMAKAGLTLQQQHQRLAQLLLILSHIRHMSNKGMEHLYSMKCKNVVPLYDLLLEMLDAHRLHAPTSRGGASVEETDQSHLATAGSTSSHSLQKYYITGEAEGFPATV
ERb coact inh: inhibitors of ERβ-SRC1 coactivator interaction, primary screen, biochemical, TR-FRET, ERβ LBD, SRC-1 peptide | TR-FRET ER-beta LBD / SRC1-Cy5 peptide binding; receptor agonist-loaded with 1 µM estradiol | inhibition, % at 25.6 µM | 1.3% of 86,000 active | AID 633, 2007;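 active = compounds whose percent inhibition of the receptor-coactivator binding signal exceeds about 50% in the single-dose screen, limit read from the data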;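 also: 0% = receptor plus peptide wells without compound and 100% = peptide-only wells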
ERa SRC1 pot: enhancers of ERα–SRC-1 coactivator binding, primary screen, biochemical, TR-FRET, ERα LBD, low estradiol. TR-FRET ERalpha-LBD/SRC-Cy5 coactivator binding, 2 h; 100 = basal binding, no effect. coactivator binding (% of control), % at 25.6 µM. 1.3% of 86,000 active. AID 639, 2007; in the data active = activity above about 200%;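 also: binding measured in presence of low estradiol as agonist stimulus; 0% = peptide alone without receptor and 100% = receptor with peptide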
FAK blocker: FAK kinase inhibitors, primary screen, biochemical. inhibition, %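 (tested at 7 µM)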. biochemical FAK kinase activity assay. AID 727, 2007. Focal adhesion kinase 1 (Homo sapiens), Q05397. 0.84% of 97,000 active;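 also: 0% = DMSO and 100% = reference compound high control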
HIV Rev-RRE inh: HIV-1 Rev-RRE binding inhibitors, primary screen, biochemical, FRET, protein-RNA interaction | inhibition, % at 8 µM | 0.79% of 97,000 active | Rev peptide-RRE RNA binding | P05866;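 active = inhibition above the screen-wide mean plus 3 SD, cut at about 35% in these data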;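 also: 0% = median DMSO wells and 100% = median Neomycin B control wells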
Target sequence (P05866 whole entry, looked up): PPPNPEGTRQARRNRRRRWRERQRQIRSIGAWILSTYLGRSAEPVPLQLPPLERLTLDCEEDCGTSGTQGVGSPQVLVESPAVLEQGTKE
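Test system – labelled RRE RNA duplex and labelled Rev peptide · Reagent – labelled Rev peptide · Doses – one concentration, 8 µM nominal · Incubation – 5 + 15 min at 25 °C · Signal – FRET fluorescence readout · Read-out basis – % inhibition of FRET ratio versus controls · Control set – DMSO wells as 0% and neomycin B wells as 100% inhibition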
FAK inh conf: FAK kinase inhibitors, retest, confirmation, biochemical; shares compounds with FAK blocker; FAK kinase biochemical inhibition assay; inhibition, % at 7 µM; 28% of 750 active
The depositor's hits bear a star; / = no result shown; [ ] = dose if it differs, or a comment. This is a sample that favours compounds with a hit; in the whole collection about 4% have one here. Rule as the data show it, unless noted: active = inhibition above about 19%; inactive = the rest.

SMILES | Smad3 inh | ERa SRC1 inh | ERb coact inh | ERa SRC1 pot | FAK blocker | HIV Rev-RRE inh | others
Nc1ccccc1CCCC(=O)O | 7 | / | / | / | / | /
N#Cc1cn(-c2ccccc2)nc1-c1cc2ccccc2oc1=O | -1 | 0 | -10 | 212*[fluorescence artefact?] | 2 | 5
C=CCn1c(NC(=O)c2ccccc2Cl)c(C#N)c2nc3ccccc3nc21 | 34 | -12 | -7 | 76 | 20* | 20 | FAK inh conf=6
O=C(O)c1ccc([N+](=O)[O-])c(P(=O)(O)O)c1 | -2 | / | / | / | / | /
O=C(O)[C@@H](O)c1ccc(F)cc1 | 2 | / | / | / | / | /
Cc1cc(NC(=O)CSc2ccc3nnc(-c4ccc(Cl)cc4)n3n2)no1 | 5 | -4 | -5 | 109 | 3 | 4
c1ccc(CN2COc3c(ccc4c5c(ccc34)CN(Cc3ccccc3)CO5)C2)cc1 | 47 | / | / | / | / | /
O=C(O)c1cccc(SSc2cccc(C(=O)O)c2)c1 | 7 | / | / | / | / | /
CCn1c(=O)c2c(cnn2C)c2ccccc21 | / | / | / | / | 32* | 4 | FAK inh conf=12
Cc1ccsc1C=Nc1ccc(O)cc1 | 21 | 35 | 76*[fluorescence artefact?] | 64 | 50* | 3 | FAK inh conf=1
CN1CCc2nc3sc(C(=O)C45CC6CC(CC(C6)C4)C5)c(N)c3cc2C1 | / | / | / | / | 51* | 25 | FAK inh conf=34*
S[C@@H]1CCCN(Cc2ccccc2)C1 | 56* | / | / | / | / | /
Cc1ccc(C2=NN3C(C(=O)c4ccccc4)Oc4ccccc4C3C2)cc1 (stereo not given) | / | / | / | / | -2 | 4
O=C(NCc1ccc2c(c1)OCO2)c1cc2ncc(Br)cn2n1 | 30 | 80*[fluorescence artefact?] | 78*[fluorescence artefact?] | 24 | 9 | 4
Cc1ccc(NC(=O)c2ccc(OC(=O)c3ccco3)cc2)cc1 | -4 | 32 | 21 | 372*[fluorescence artefact?] | 1 | 2
COc1ccc(NC(=O)c2ccccc2NC(=O)COc2ccccc2)cc1 | 17 | 56*[fluorescence artefact?] | 38 | 211*[fluorescence artefact?] | 1 | 8
CCOc1ccc(-c2nnn(CC(=O)Nc3ccccc3OC)n2)cc1OCC | -2 | 34 | 22 | 143 | 0 | 6
Cc1n[nH]c(C)c1CCc1nc2c3ccccc3nc(SCC(N)=O)n2n1 | 2 | -8 | -17 | 107 | 0 | 3
O=c1[nH]c(Nc2ccccc2)cc2ccccc12 | 58* | 19 | 10 | 92 | 38* | 61* | FAK inh conf=35*
NC1(C(=O)NC2(C(=O)O)CCCC2)CCCC1 | -6 | / | / | / | / | /
CC(C)=CC1C(C(=O)Nc2ccc(Br)cn2)C1(C)C (stereo not given) | -17 | 7 | 6 | 96 | 27* | 11 | FAK inh conf=8
CCOC(=O)N1CCN(S(=O)(=O)c2ccc(C(=O)Nc3nc4ccc(F)cc4s3)cc2)CC1 | -25 | -5 | 5 | 377* | -6 | 6
C=CCn1c(SCC(=O)N2CCCC2)nc2scc(-c3cccs3)c2c1=O | / | / | / | / | 40* | 0 | FAK inh conf=31*
COc1ccc(S(=O)(=O)Nc2cc(Sc3ncn[nH]3)c(O)c3ccccc23)cc1 | / | / | / | / | 45* | -10 | FAK inh conf=-2
COC(=O)c1c(C)oc2ccc(NS(=O)(=O)c3cccs3)cc12 | 9 | 11 | 1 | 83 | 24* | 12 | FAK inh conf=12
SMILES | Smad3 inh | ERa SRC1 inh | ERb coact inh | ERa SRC1 pot | FAK blocker | HIV Rev-RRE inh | others
Cc1nn(Cc2ccc(C(=O)Nc3nccs3)cc2)c(C)c1Cl | 4 | 11 | 2 | 129 | 22* | 13 | FAK inh conf=3
O=C(CCc1nc2ccccc2[nH]c1=O)OCC(=O)c1cccc2ccccc12 | / | / | / | / | -3 | 3
CCOC(=O)c1cnc2ccc(C)cc2c1Sc1ccccc1 | / | / | / | / | 22* | 13 | FAK inh conf=2
COc1ccccc1NC(=O)Cn1nnc(-c2ccccc2NC(=O)c2ccco2)n1 | 2 | -38 | 16 | 84 | 27* | -5 | FAK inh conf=15
CCN(CCO)Cc1cc(=O)oc2c(C)c(C)ccc12 | -1 | 5 | 3 | 110 | -2 | 3
Cc1c(Cl)c(S(N)(=O)=O)cc(S(N)(=O)=O)c1NC(=O)c1ccc(Cl)cc1 | 15 | / | / | / | / | /
O=C(O)c1cc(Nc2nc(N3CCOCC3)nc(N3CCOCC3)n2)ccc1Cl | -7 | 2 | 9 | 106 | 2 | 2
Cc1sc(-c2ccncc2)nc1OC(=O)c1ccc(Cl)cc1 | -5 | 8 | 10 | 113 | -6 | 0
Clc1ccc2c(N3CCC(CCC4CCN(c5ncnc6cc(Cl)ccc56)CC4)CC3)ncnc2c1 | -8 | / | / | / | / | /
CCc1cc(=O)oc2cc(OCC(=O)N3CCc4ccccc43)ccc12 | -8 | 10 | 4 | 200*[fluorescence artefact?] | / | /
CCCCn1c(=O)n(CC(=O)Nc2ccc(OC)c(Cl)c2)c(=O)c2c1nc(CO)n2CCC | / | / | / | / | -3 | 3
O=C(NCc1ccco1)c1ccc2c(=O)n(Cc3ccco3)c(SCC(=O)N3CCCC3)nc2c1 | -1 | 15 | 8 | 193 | 9 | -1
CCOC(=O)c1cnc2ccc(C)cc2c1Nc1ccc(N2CCOCC2)cc1 | / | / | / | / | 51* | -4 | FAK inh conf=22*
Cc1ccc(/C=N\Nc2nc3ccc(Cl)cc3[nH]2)o1 | / | / | / | / | 21* | 6 | FAK inh conf=7
CCC(=O)Nc1sc2c(c1C(N)=O)CCC2 | 7 | -8 | -8 | 119 | 21* | 5 | FAK inh conf=12
Cc1noc(C)c1C(=O)NCCC1=CCCCC1 | -9 | -1 | -1 | 109 | 0 | 2
CN(C)CCSCCO | 1 | / | / | / | / | /
CC(=O)N(/N=C1\Sc2ccccc2C1=O)c1ccc(C)cc1C | 1 | 24 | 9 | 72 | 5 | 16
NC(=O)CNC(=O)[C@@H]1CC2(CC(c3ccc(Cl)cc3)=NO2)CN1C(=O)c1ccc(Br)cc1 (stereo not given in full) | / | / | / | / | 9 | 8
O=c1oc2ccccc2n1CCn1c2ccccc2c2nc3ccccc3nc21 | 2 | 77* | 49 | 146 | 30* | 2 | FAK inh conf=46*
Cc1cc(S(=O)(=O)N(Cc2ccc(C(C)C)cc2)CC2CCCO2)ccc1-n1cnnn1 (stereo not given) | 0 | 2 | 2 | 95 | 0 | 3
O=C1C2[C@@H](c3ccccc3)N[C@@H](c3ccccc3)C1[C@@H](c1ccccc1)N[C@H]2c1ccccc1 | -4 | / | / | / | / | /
Cc1ccc(CN2CCN(CC3CC4C=CC3C4)CC2)cc1 (stereo not given) | 12 | -4 | -3 | 112 | 0 | -5
COc1ccc(-c2nnc(Nc3nc4c(OC)cccc4s3)o2)cc1 | 3 | 77*[fluorescence artefact?] | 73*[fluorescence artefact?] | 96 | 56* | 11 | FAK inh conf=27*
